Reference: ChEMBL document CHEMBL1641423, “Novel gratisin derivatives with high antimicrobial activity and low hemolytic activity” (Bioorg Med Chem Lett, 2011)
≈ marks a conversion by molar mass, not a printed value. Where a SMILES comes first, the peptide text is derived from it. [ ]: non-standard residue; d: D form. Orn = NCCC[C@H](N)C(=O)O

Tests used:
[1] = system: Bacillus subtilis; assay: Antibacterial activity against Bacillus subtilis NBRC 3513 after overnight incubation by medium dilution method; type: functional
How it was run: (§1)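 MIC by medium dilution with an inoculum of 10⁶ organisms per ml. Value is the minimum inhibitory concentration.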

[2] = system: Priestia megaterium; assay: Antibacterial activity against Bacillus megaterium ATCC 19213 after overnight incubation by medium dilution method; type: functional; how it was run: as §1
[3] = system: Staphylococcus epidermidis; assay: Antibacterial activity against Staphylococcus epidermidis NBRC 12993 after overnight incubation by medium dilution method; type: functional; how it was run: as §1
[4] = system: Staphylococcus aureus; assay: Antibacterial activity against Staphylococcus aureus NBRC 12732 after overnight incubation by medium dilution method; type: functional; how it was run: as §1
[5] = system: Pseudomonas aeruginosa; assay: Antibacterial activity against Pseudomonas aeruginosa NBRC 3080 after overnight incubation by medium dilution method; type: functional; how it was run: as §1
[6] = system: Escherichia coli; assay: Antibacterial activity against Escherichia coli NBRC l2734 after overnight incubation by medium dilution method; type: functional; how it was run: as §1
[7] = Cytotoxicity against human RBC assessed induction of hemolysis at […] after 30 mins microtiter plate reader analysis; type: cell-based; settings: erythrocyte, 0.5 h

SMILES	MIC [1]	MIC [2]	MIC [3]	MIC [4]	MIC [5]	MIC [6]	Activity [7]
CC(C)C[C@@H]1NC(=O)[C@H](CCCN)NC(=O)[C@H](C(C)C)NC(=O)[C@@H](Cc2ccc(O)cc2)NC(=O)[C@H](C)NC(=O)[C@@H](Cc2ccccc2)NC(=O)[C@H](CC(C)C)NC(=O)[C@H](CCCN)NC(=O)[C@H](C(C)C)NC(=O)[C@@H](Cc2ccc(O)cc2)NC(=O)[C@H](C)NC(=O)[C@@H](Cc2ccccc2)NC1=O	12.5 µg/mL (≈ 8.83 µM)	25 µg/mL (≈ 17.7 µM)	50 µg/mL (≈ 35.3 µM)	12.5 µg/mL (≈ 8.83 µM)	> 100 µg/mL	> 100 µg/mL	Non-toxic
CC(C)C[C@@H]1NC(=O)[C@H](CCCN)NC(=O)[C@H](CCCCN)NC(=O)[C@@H](Cc2ccc(O)cc2)NC(=O)[C@@H]2CCCN2C(=O)[C@@H](Cc2ccccc2)NC(=O)[C@H](CC(C)C)NC(=O)[C@H](CCCN)NC(=O)[C@H](CCCCN)NC(=O)[C@@H](Cc2ccc(O)cc2)NC(=O)[C@@H]2CCCN2C(=O)[C@@H](Cc2ccccc2)NC1=O	> 100 µg/mL	> 100 µg/mL	> 100 µg/mL	> 100 µg/mL	> 100 µg/mL	> 100 µg/mL	Non-toxic
CC(C)C[C@@H]1NC(=O)[C@H](CCCN)NC(=O)[C@H](C(C)C)NC(=O)[C@@H](Cc2ccc(O)cc2)NC(=O)[C@H](CO)NC(=O)[C@@H](Cc2ccccc2)NC(=O)[C@H](CC(C)C)NC(=O)[C@H](CCCN)NC(=O)[C@H](C(C)C)NC(=O)[C@@H](Cc2ccc(O)cc2)NC(=O)[C@H](CO)NC(=O)[C@@H](Cc2ccccc2)NC1=O	25 µg/mL (≈ 17.3 µM)	50 µg/mL (≈ 34.5 µM)	50 µg/mL (≈ 34.5 µM)	12.5 µg/mL (≈ 8.63 µM)	> 100 µg/mL	> 100 µg/mL	Non-toxic
CC(C)C[C@@H]1NC(=O)[C@H](CCCN)NC(=O)[C@H](C(C)C)NC(=O)[C@@H](Cc2ccc(O)cc2)NC(=O)[C@H](CCCCN)NC(=O)[C@@H](Cc2ccccc2)NC(=O)[C@H](CC(C)C)NC(=O)[C@H](CCCN)NC(=O)[C@H](C(C)C)NC(=O)[C@@H](Cc2ccc(O)cc2)NC(=O)[C@H](CCCCN)NC(=O)[C@@H](Cc2ccccc2)NC1=O	6.25 µg/mL (≈ 4.09 µM)	6.25 µg/mL (≈ 4.09 µM)	6.25 µg/mL (≈ 4.09 µM)	6.25 µg/mL (≈ 4.09 µM)	100 µg/mL (≈ 65.4 µM)	25 µg/mL (≈ 16.3 µM)	Non-toxic
CC(C)C[C@@H]1NC(=O)[C@H](CCCN)NC(=O)[C@H](C(C)C)NC(=O)[C@@H](Cc2ccc(O)cc2)NC(=O)[C@H](CCCNC(=N)N)NC(=O)[C@@H](Cc2ccccc2)NC(=O)[C@H](CC(C)C)NC(=O)[C@H](CCCN)NC(=O)[C@H](C(C)C)NC(=O)[C@@H](Cc2ccc(O)cc2)NC(=O)[C@H](CCCNC(=N)N)NC(=O)[C@@H](Cc2ccccc2)NC1=O	6.25 µg/mL (≈ 3.94 µM)	6.25 µg/mL (≈ 3.94 µM)	6.25 µg/mL (≈ 3.94 µM)	6.25 µg/mL (≈ 3.94 µM)	50 µg/mL (≈ 31.5 µM)	12.5 µg/mL (≈ 7.88 µM)	Non-toxic

Further lines, with some results ahead:

MIC [1]	MIC [2]	MIC [3]	MIC [4]	MIC [5]	MIC [6]	SMILES	Activity [7]
12.5 µg/mL (≈ 8.85 µM)	12.5 µg/mL (≈ 8.85 µM)	25 µg/mL (≈ 17.7 µM)	6.25 µg/mL (≈ 4.43 µM)	> 100 µg/mL	> 100 µg/mL	CC(C)C[C@@H]1NC(=O)[C@H](CCCN)NC(=O)[C@H](C)NC(=O)[C@@H](Cc2ccc(O)cc2)NC(=O)[C@@H]2CCCN2C(=O)[C@@H](Cc2ccccc2)NC(=O)[C@H](CC(C)C)NC(=O)[C@H](CCCN)NC(=O)[C@H](C)NC(=O)[C@@H](Cc2ccc(O)cc2)NC(=O)[C@@H]2CCCN2C(=O)[C@@H](Cc2ccccc2)NC1=O	Non-toxic
> 50 µg/mL	> 50 µg/mL	> 50 µg/mL	> 50 µg/mL	> 50 µg/mL	> 50 µg/mL	CC(C)C[C@@H]1NC(=O)[C@H](C)NC(=O)[C@H](C(C)C)NC(=O)[C@@H](Cc2ccc(O)cc2)NC(=O)[C@@H]2CCCN2C(=O)[C@@H](Cc2ccccc2)NC(=O)[C@H](CC(C)C)NC(=O)[C@H](C)NC(=O)[C@H](C(C)C)NC(=O)[C@@H](Cc2ccc(O)cc2)NC(=O)[C@@H]2CCCN2C(=O)[C@@H](Cc2ccccc2)NC1=O	Non-toxic
100 µg/mL (≈ 72.3 µM)	100 µg/mL (≈ 72.3 µM)	> 100 µg/mL	100 µg/mL (≈ 72.3 µM)	> 100 µg/mL	> 100 µg/mL	CC(C)[C@@H]1NC(=O)[C@@H](Cc2ccc(O)cc2)NC(=O)[C@@H]2CCCN2C(=O)[C@@H](Cc2ccccc2)NC(=O)[C@H](C)NC(=O)[C@H](CCCN)NC(=O)[C@H](C(C)C)NC(=O)[C@@H](Cc2ccc(O)cc2)NC(=O)[C@@H]2CCCN2C(=O)[C@@H](Cc2ccccc2)NC(=O)[C@H](C)NC(=O)[C@H](CCCN)NC1=O	Non-toxic
> 100 µg/mL	> 100 µg/mL	> 100 µg/mL	> 100 µg/mL	> 100 µg/mL	> 100 µg/mL	CC(C)C[C@@H]1NC(=O)[C@H](CCCN)NC(=O)[C@H](C(C)C)NC(=O)[C@@H](Cc2ccc(O)cc2)NC(=O)[C@@H]2CCCN2C(=O)[C@@H](C)NC(=O)[C@H](CC(C)C)NC(=O)[C@H](CCCN)NC(=O)[C@H](C(C)C)NC(=O)[C@@H](Cc2ccc(O)cc2)NC(=O)[C@@H]2CCCN2C(=O)[C@@H](C)NC1=O	Non-toxic
12.5 µg/mL (≈ 9.74 µM)	12.5 µg/mL (≈ 9.74 µM)	25 µg/mL (≈ 19.5 µM)	12.5 µg/mL (≈ 9.74 µM)	> 100 µg/mL	> 100 µg/mL	CC(C)C[C@@H]1NC(=O)[C@H](CCCN)NC(=O)[C@H](C(C)C)NC(=O)[C@@H](C)NC(=O)[C@@H]2CCCN2C(=O)[C@@H](Cc2ccccc2)NC(=O)[C@H](CC(C)C)NC(=O)[C@H](CCCN)NC(=O)[C@H](C(C)C)NC(=O)[C@@H](C)NC(=O)[C@@H]2CCCN2C(=O)[C@@H](Cc2ccccc2)NC1=O (cyclo(L[dF]P[dA]V[Orn]L[dF]P[dA]V[Orn]))	Non-toxic
6.25 µg/mL (≈ 4.26 µM)	6.25 µg/mL (≈ 4.26 µM)	12.5 µg/mL (≈ 8.52 µM)	6.25 µg/mL (≈ 4.26 µM)	100 µg/mL (≈ 68.1 µM)	100 µg/mL (≈ 68.1 µM)	CC(C)C[C@@H]1NC(=O)[C@H](CCCN)NC(=O)[C@H](C(C)C)NC(=O)[C@@H](Cc2ccc(O)cc2)NC(=O)[C@@H]2CCCN2C(=O)[C@@H](Cc2ccccc2)NC(=O)[C@H](CC(C)C)NC(=O)[C@H](CCCN)NC(=O)[C@H](C(C)C)NC(=O)[C@@H](Cc2ccc(O)cc2)NC(=O)[C@@H]2CCCN2C(=O)[C@@H](Cc2ccccc2)NC1=O [GRATISIN]	Toxic
